Results from PubChem BioAssay AID1748 (Sanford-Burnham Center for Chemical Genomics, 2009).
The source made the active and inactive calls.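 How the source made its calls: active means Cell killing by compound with TRAIL above both separate effects added together, at all three tested doses; inactive means the rest.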

System: MCF7 TRAIL potentiation, ATPlite luminescence, 24 h
Experiment: sensitizers of TRAIL-resistant MCF7 to apoptosis – cell-based, ATPlite luminescence, 24 h, confirmation (AID 1748)
Details: stronger effect = higher value
Procedure, shortened: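 Material: TRAIL-resistant MCF7 cells / Signal: ATPlite luminescence / Reagent: TRAIL / Dosing: compound at 1.25 to 5 µM final concentration / Timing: 24 h settling, 4 h compound pretreatment, 24 h TRAIL exposure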

[1] = compound alone 1.25 uM, at 1.25 µM
[2] = compound alone 2.5 uM, at 2.5 µM
[3] = compound alone, no TRAIL, at 5 µM
[4] = compound plus TRAIL 1.25 uM, at 1.25 µM
[5] = compound plus TRAIL 2.5 uM, at 2.5 µM

SMILES | cytotoxicity with TRAIL (at 5 µM) | cytotoxicity [1] [%] | cytotoxicity [2] [%] | cytotoxicity [3] [%] | cytotoxicity with TRAIL [4] [%] | cytotoxicity with TRAIL [5] [%]
CSc1nc(-c2ccc(C)cc2)nc(C(Cl)Cl)n1 | 57% (inactive) | 0 | 8 | 26 | 37 | 48
CCSc1nc(-c2ccccc2)nc(C(Cl)Cl)n1 | 72% | 0 | 0 | 28 | 44 | 52
CSc1nc(-c2ccccc2)nc(C(Cl)Cl)n1 | 82% (inactive) | 0 | 36 | 55 | 55 | 74
